Consider three molecules from ChEMBL document CHEMBL5113395, “Azetidin-2-one-based small molecules as dual hHDAC6/HDAC8 inhibitors: Investigation of their mechanism of action and impact of dual inhibition profile on cell viability” (Eur J Med Chem, 2022).

Series [1] can be described thus: Cytotoxicity against mouse NIH3T3 cells assessed as inhibition of cell growth by neutral red uptake assay.
For a further series, the species on record is Homo sapiens. The series is described as follows: Selectivity index, ratio of IC50 for inhibition of recombinant human full length C-terminal FLAG/His-tagged HDAC1 expressed in Sf9 insect cells to IC50 for inhibition of recombinant human full length N-terminal GST-tagged HDAC6 expressed in Sf9 cells. The method, boiled down: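 Human recombinant HDAC1 or HDAC6 in Tris-HCl pH 8.0 buffer (NaCl, KCl, MgCl2, 1 mg/mL BSA). Incubated with inhibitor dilutions in DMSO and fluorogenic ZMAL substrate (126 μM) at 37 °C for 90 min. Stopped with trichostatin A/trypsin, 30 min at 37 °C. Fluorescence read at ex 390/em 460 nm. IC50 from at least three determinations; ratio HDAC1/HDAC6 IC50.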

The target in series [2] is T1, Protein deacetylase HDAC6 (Homo sapiens, UniProt Q9UBN7).
T1 sequence (Q9UBN7 whole entry): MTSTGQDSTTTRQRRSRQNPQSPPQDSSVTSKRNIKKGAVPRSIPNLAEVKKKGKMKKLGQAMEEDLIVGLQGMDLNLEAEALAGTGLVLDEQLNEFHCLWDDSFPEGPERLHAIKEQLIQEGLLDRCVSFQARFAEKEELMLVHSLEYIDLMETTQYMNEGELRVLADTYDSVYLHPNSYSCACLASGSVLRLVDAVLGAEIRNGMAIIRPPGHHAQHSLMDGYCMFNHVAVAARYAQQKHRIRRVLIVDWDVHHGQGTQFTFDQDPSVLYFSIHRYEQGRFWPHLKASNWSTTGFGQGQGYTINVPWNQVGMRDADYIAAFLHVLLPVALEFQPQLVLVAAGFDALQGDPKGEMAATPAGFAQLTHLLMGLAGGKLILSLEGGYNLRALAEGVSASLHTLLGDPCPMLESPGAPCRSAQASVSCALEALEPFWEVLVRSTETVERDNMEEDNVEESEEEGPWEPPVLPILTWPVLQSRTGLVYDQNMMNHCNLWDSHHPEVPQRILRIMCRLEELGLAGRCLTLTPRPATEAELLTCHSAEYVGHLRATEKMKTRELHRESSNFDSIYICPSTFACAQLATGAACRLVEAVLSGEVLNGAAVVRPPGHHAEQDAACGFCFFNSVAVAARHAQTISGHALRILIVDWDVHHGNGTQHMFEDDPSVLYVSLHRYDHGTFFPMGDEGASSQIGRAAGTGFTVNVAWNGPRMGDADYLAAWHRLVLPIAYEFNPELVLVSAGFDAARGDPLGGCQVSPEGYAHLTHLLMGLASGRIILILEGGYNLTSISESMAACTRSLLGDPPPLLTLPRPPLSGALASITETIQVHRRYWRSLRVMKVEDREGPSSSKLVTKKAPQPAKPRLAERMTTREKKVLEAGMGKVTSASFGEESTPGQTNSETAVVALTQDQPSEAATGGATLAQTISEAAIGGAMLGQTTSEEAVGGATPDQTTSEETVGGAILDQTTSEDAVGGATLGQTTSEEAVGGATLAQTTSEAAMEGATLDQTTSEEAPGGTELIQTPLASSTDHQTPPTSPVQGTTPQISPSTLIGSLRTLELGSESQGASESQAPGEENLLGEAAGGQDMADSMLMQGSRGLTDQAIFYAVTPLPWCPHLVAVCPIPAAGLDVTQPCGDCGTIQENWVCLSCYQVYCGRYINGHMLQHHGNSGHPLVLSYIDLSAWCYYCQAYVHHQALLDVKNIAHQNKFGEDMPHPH
In words: Inhibition of recombinant human full length N-terminal GST-tagged HDAC6 expressed in Sf9 cells using ZMAL (Z-(Ac)Lys-AMC as substrate measured after 90 mins by fluorescence plate reader analysis.

Series [3] has as its target T2, Histone deacetylase 8 (Homo sapiens) (UniProt Q9BY41).
T2 sequence (whole entry): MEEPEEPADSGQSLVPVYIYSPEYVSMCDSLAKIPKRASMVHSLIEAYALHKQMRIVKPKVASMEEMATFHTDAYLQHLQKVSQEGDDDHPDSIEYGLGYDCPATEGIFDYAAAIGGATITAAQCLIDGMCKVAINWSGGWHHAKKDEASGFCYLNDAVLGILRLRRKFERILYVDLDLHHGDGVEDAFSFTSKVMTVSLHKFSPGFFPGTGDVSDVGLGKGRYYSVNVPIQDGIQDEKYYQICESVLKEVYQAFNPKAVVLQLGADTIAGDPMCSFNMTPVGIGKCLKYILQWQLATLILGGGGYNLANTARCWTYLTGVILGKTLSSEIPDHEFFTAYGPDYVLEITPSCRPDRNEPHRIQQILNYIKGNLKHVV
In words: Inhibition of HDAC8 in human U-937 cells assessed as increase in acetylation level of SMC3 at 10 uM measured after 48 hrs by Western blot analysis. Format: cell-based. The method, boiled down:
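HCT116 or U937 cells were treated at 10 µM for 24–48 h and lysed in NP40 buffer with protease/phosphatase inhibitors. 50 µg protein was resolved by SDS-PAGE and probed with anti-acetyl-SMC3 (Lys105/106, 1:1000), normalized to GAPDH (1:3000). PCI served as positive control, and band intensities were semi-quantified by densitometry.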

Series [4] addresses T3, Polyamine deacetylase HDAC10 (Homo sapiens, UniProt Q969S8).
T3 sequence (Q969S8 whole entry): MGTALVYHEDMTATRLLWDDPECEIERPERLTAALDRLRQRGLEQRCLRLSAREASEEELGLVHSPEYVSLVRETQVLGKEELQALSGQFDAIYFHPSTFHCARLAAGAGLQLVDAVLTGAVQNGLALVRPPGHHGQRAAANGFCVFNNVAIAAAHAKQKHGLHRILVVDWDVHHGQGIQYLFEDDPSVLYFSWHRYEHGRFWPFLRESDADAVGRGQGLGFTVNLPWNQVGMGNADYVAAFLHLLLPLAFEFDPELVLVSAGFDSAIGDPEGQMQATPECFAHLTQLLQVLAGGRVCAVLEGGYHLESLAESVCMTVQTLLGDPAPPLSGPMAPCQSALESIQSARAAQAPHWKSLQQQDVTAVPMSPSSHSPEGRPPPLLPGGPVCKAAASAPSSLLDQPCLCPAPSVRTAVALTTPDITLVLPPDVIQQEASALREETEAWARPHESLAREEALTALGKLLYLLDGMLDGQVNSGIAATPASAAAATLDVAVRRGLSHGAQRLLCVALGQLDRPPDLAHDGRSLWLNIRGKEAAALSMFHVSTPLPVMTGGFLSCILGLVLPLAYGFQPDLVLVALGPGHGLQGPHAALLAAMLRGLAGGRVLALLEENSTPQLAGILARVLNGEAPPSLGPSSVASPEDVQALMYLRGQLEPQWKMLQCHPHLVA
In words: Inhibition of recombinant human N-terminal FLAG tagged HDAC10 expressed in baculovirus infected Sf9 insect cells using fluorogenic substrate measured after 30 mins by fluorescence plate reader analysis.

Each structure is given as a SMILES string. pIC50: −log10 of the molar value. Activity calls are given as the source filed them. The calls are words filed in the database; no cut-off is given here.

On to `O=C(NO)c1ccc(CNC(=O)N2CCC(N3C(=O)[C@H](c4ccccc4)[C@H]3c3ccccc3)CC2)cc1` (racemic), for which, in series [1], the CC50 was 101 µM. For the same molecule, the Ratio IC50 in the series filed under Homo sapiens was found to be 200. For the same molecule, the pIC50 in series [2] is 7.68; in series [4], 5.18. Moreover, the inhibition result in series [3] is “Active”.
In the same order, the values of `O=C(NO)c1ccc(CNC(=O)N2CCC(N3CC(c4ccccc4)(c4ccccc4)C3=O)CC2)cc1` are 40 µM, 1260, 8.47, 5.19 and “Active”.
In the same order, the values of `O=C(NO)c1ccc(CC(=O)N2CCC(N3CC(c4ccccc4)(c4ccccc4)C3=O)CC2)cc1` are 48 µM, 106, 7.04, 5.29 and “Active”.

The term CC50 denotes the concentration at which the toxic effect on the cells reaches its halfway point. As a reminder, the pIC50 is −log10 of the IC50, conventionally taken in molar units.
